Compound activity as filed in PubChem.
PLCb3 inh: human PLC-beta3 inhibitors, primary screen, biochemical, fluorescence; 1-phosphatidylinositol 4,5-bisphosphate phosphodiesterase beta-3 (Homo sapiens), Q01970; Purified PLC-beta3, fluorogenic substrate; inhibition, % at 12.2 µM; 370,000 compounds, 0.18% hits; AID 720704, 2013; in the data active means inhibition above about 11%;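 further: 0% = median of compound wells on plate and 100% = full blocker control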
Rpn11 block: Rpn11 (PSMD14) deubiquitinase inhibitors, primary screen, biochemical, fluorescence polarization, uHTS; 26S proteasome non-ATPase regulatory subunit 14 (Homo sapiens), O00487; human 26S proteasome, Ub4-pepOG fluorescence polarization; 20S core pre-blocked with epoxomicin; inhibition, % at 20 µM; 360,000 compounds, 0.59% hits;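 active means inhibition at 20 µM, scaled to each plate's controls, above about 33%, limit read from the data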
PLCg1 inh: PLC-gamma1 enzyme inhibitors, primary screen, biochemical, fluorescence, purified enzyme; 1-phosphatidylinositol 4,5-bisphosphate phosphodiesterase gamma-1 (Homo sapiens), P19174; fluorogenic substrate; inhibition, % at 12.2 µM; 370,000 compounds, 0.84% hits; AID 720700, 2013; in the data active means inhibition above about 9.5%
UCH37 DUB inh: inhibitors of human UCH37 deubiquitinase, primary screen, biochemical, Ub-AMC cleavage, fluorescence; Ubiquitin carboxyl-terminal hydrolase isozyme L5 (Homo sapiens), Q9Y5K5; purified proteasome/UCH37; inhibition, % (test concentration not listed); 330,000 compounds, 0.33% hits;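 active means mean inhibition over replicate wells above about 20%, limit read from the data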;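 further: 0% = compound-free wells with enzyme and 100% = wells lacking proteasome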
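Material: Human UCH37 enzyme supplied as purified proteasome complex | Schedule: 30 min compound-proteasome preincubation then 25 min substrate reaction, room temperature | Detection: AMC fluorescence from Ub-AMC cleavage, excitation 355 nm, emission 460 nm | Benchmarks: Wells without proteasome as full block, compound-free enzyme plus substrate as uninhibited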
Rpn11 confirm: Rpn11 (PSMD14) deubiquitinase inhibitors, confirmation, biochemical, fluorescence polarization, single concentration. AID 602318, 2012. purified human 26S proteasome, Ub4-pepOG fluorescence polarization; proteasome pretreated with epoxomicin. shares compounds with Rpn11 block. 1,900 compounds, 29% hits. inhibition, % at 20 µM
MMP-2 counter: MMP-2 enzyme inhibition, confirmation, counter-screen for RPN11 inhibitor project, biochemical, fluorescence, single concentration; shares compounds with Rpn11 block; recombinant MMP-2, FRET peptide cleavage fluorescence; inhibition, % at 20 µM; 1,900 compounds, 4% hits; AID 602330, 2012;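 further: human MMP-2 activated beforehand with APMA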
Target sequence (P08253 whole entry, looked up): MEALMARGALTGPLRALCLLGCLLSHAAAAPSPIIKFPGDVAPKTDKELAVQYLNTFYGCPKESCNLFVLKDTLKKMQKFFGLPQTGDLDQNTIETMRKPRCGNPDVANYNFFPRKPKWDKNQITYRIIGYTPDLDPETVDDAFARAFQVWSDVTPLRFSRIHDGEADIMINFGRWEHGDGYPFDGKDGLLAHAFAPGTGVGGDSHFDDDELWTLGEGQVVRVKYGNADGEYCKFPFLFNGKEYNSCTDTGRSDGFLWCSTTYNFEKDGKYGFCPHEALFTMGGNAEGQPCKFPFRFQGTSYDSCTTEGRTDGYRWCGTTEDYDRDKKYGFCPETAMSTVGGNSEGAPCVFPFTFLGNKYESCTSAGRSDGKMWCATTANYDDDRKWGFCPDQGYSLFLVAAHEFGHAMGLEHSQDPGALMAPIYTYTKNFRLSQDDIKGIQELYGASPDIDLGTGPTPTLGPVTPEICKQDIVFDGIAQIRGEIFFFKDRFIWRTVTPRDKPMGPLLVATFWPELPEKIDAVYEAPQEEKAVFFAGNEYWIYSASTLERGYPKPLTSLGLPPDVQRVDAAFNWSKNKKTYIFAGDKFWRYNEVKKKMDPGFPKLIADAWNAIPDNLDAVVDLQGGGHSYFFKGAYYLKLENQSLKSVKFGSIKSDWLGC
Thrombin inh: bovine thrombin protease inhibition, confirmation, counter-screen for Rpn11 inhibitor project, biochemical, fluorescence polarization, single concentration; shares compounds with Rpn11 block; bovine thrombin cleavage of Ub4-pepOG; inhibition, % at 20 µM; 1,900 compounds, 13% hits;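 active means mean inhibition at least 40% at 20 µM, or signal 3 deviations below plate average, so some actives read negative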;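 further: plate controls were thrombin with DMSO for no effect and buffer wells lacking thrombin for full effect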
* hit, by the source's call. Most compounds without a hit are left out; they make up all but 1.7% or so of the library. Unless noted, no stated cut-off is given here; in the data, active means inhibition above about 40%; inactive means the rest.

What do the screens show for `COc1ccc(C=NN2CCN(c3ccncc3S(=O)(=O)N3CCCCC3)CC2)cc1`?
UCH37 DUB inh: 1.9

What do the screens show for `c1ccc(Cn2ncc3c(N4CCN(C(c5ccccc5)c5ccccc5)CC4)ncnc32)cc1`?
PLCb3 inh: -5.5; Rpn11 block: 1.9; PLCg1 inh: -1.2; UCH37 DUB inh: 3.9

How did Cn1c(=O)c2c(ncn2CCC(=O)NN=Cc2ccccc2)n(C)c1=O do in these assays?
UCH37 DUB inh: 4.6

What do the screens show for `Cc1ccccc1C(=O)N1CCN(c2ccc(NC(=O)c3ccco3)cc2Cl)CC1`?
PLCb3 inh: -3.8; Rpn11 block: 8.6; PLCg1 inh: -1.2; UCH37 DUB inh: 4.5

Results for O=C(NN=C1CC2C=CCC12)c1ccc(Br)o1 (stereo not drawn) ?
UCH37 DUB inh: 4.2

How did CC(=O)Oc1ccc(/C=N\NC(=O)c2cc3c(ccc4ccccc43)o2)cc1 do in these assays?
PLCb3 inh: -22.8; Rpn11 block: 129.1*; PLCg1 inh: -19.1; Rpn11 confirm: 55.5*; MMP-2 counter: -201.5; Thrombin inh: -14.8

Results for O=C(N/N=C/c1cc(Cl)ccc1O)c1ccc(Br)cc1 ?
PLCb3 inh: -33.5; Rpn11 block: 166.5*; PLCg1 inh: -31.6; Rpn11 confirm: 177.5*; MMP-2 counter: 9.4; Thrombin inh: 16.4

How did CC(=O)c1cn(CC(=O)NCc2ccc3c(c2)OCO3)c2ccccc12 do in these assays?
PLCb3 inh: -3.8; Rpn11 block: 93.2*; PLCg1 inh: -2.1; UCH37 DUB inh: 0.5; Rpn11 confirm: -16.0; MMP-2 counter: -7.5; Thrombin inh: -15.9

What do the screens show for `CCC(Sc1nc(C)cc(C)n1)C(=O)O` (stereo not drawn)?
PLCb3 inh: 0.3; Rpn11 block: -3.4; PLCg1 inh: -5.8; UCH37 DUB inh: 2.1

How did Cc1cccc(C=NNC(=O)c2ccc(NC(=O)c3ccc(F)cc3)cc2)n1 do in these assays?
UCH37 DUB inh: 5.0

What do the screens show for `O=C(NN=Cc1c[nH]c2ccccc12)c1cccs1`?
UCH37 DUB inh: 6.7

What do the screens show for `COc1ccccc1C(CC(=O)O)c1ccc2c(c1)OCO2` (stereo not drawn)?
PLCb3 inh: -11.0; Rpn11 block: -2.9; PLCg1 inh: -0.3; UCH37 DUB inh: 0.5

How did COC(=O)C1=C(O)/C(=C\c2ccc(O)c(OC)c2)N=C1C do in these assays?
PLCb3 inh: -12.9; Rpn11 block: 59.9*; PLCg1 inh: -8.3; UCH37 DUB inh: 12.3; Rpn11 confirm: 19.7; MMP-2 counter: 5.7; Thrombin inh: 12.4

Results for O=Cc1sc(Nc2ccccc2)nc1Cl ?
PLCb3 inh: -91.9; Rpn11 block: 75.7*; PLCg1 inh: -56.9; UCH37 DUB inh: -4.2; Rpn11 confirm: 60.4*; MMP-2 counter: 4.7; Thrombin inh: 30.2

What do the screens show for `Cc1ccc2nc(NC(=O)c3ccc(-c4nc5ccccc5s4)s3)sc2c1`?
PLCb3 inh: -5.9; Rpn11 block: 151.5*; PLCg1 inh: -6.2; UCH37 DUB inh: -10.1; Rpn11 confirm: -3.2; MMP-2 counter: -34.5; Thrombin inh: -14.2

Results for Cc1ccc(C2C(/C=C3/SC(=S)NC3=O)=C(c3cccs3)Oc3ccccc32)cc1 (stereo not drawn) ?
PLCb3 inh: -3.4; Rpn11 block: 48.7*; PLCg1 inh: 0.6; UCH37 DUB inh: 10.8; Rpn11 confirm: 45.4*; MMP-2 counter: 41.2*; Thrombin inh: 15.8

How did CC(=O)Nc1ccc(C=NNC(=S)NC(C)C)cc1 do in these assays?
UCH37 DUB inh: 14.5

Results for CC(=O)c1cccc(NC(=O)c2cccc3c(-c4cccc(C(N)=O)c4)coc23)c1 ?
PLCb3 inh: -1.7; Rpn11 block: active; PLCg1 inh: -1.6; Rpn11 confirm: 30.6; MMP-2 counter: -25.4; Thrombin inh: 56.8*

How did CC1=C(C(=O)Nc2ccccc2)C(c2ccccc2[N+](=O)[O-])NC(=O)N1 (stereo not drawn) do in these assays?
PLCb3 inh: -81.6; Rpn11 block: -1.2; PLCg1 inh: -90.1; UCH37 DUB inh: 2.5

How did O=C(CNc1ccccc1F)NN=CC1CC=CCC1 (stereo not drawn) do in these assays?
UCH37 DUB inh: -0.5

What do the screens show for `COc1ccc(CNCc2cn(-c3cccc(F)c3)nc2-c2ccc(C)o2)cc1`?
PLCb3 inh: -36.2; Rpn11 block: 43.4*; PLCg1 inh: -23.1; UCH37 DUB inh: -4.0; Rpn11 confirm: 4.4; MMP-2 counter: -8.9; Thrombin inh: -16.4

Results for COc1cc([N+](=O)[O-])cc(/C=C2/SC(=S)N(Cc3ccccc3)C2=O)c1O ?
PLCb3 inh: -66.1; Rpn11 block: 60.8*; PLCg1 inh: -47.6; UCH37 DUB inh: 20.6*; Rpn11 confirm: 64.1*; MMP-2 counter: 55.0*; Thrombin inh: 35.9

Results for Cc1onc(-c2ccccc2)c1C(=O)N/N=C/c1cc(Br)c(O)c(Br)c1 ?
PLCb3 inh: -39.6; Rpn11 block: 41.8*; PLCg1 inh: -19.4; Rpn11 confirm: 1.5; MMP-2 counter: 31.1; Thrombin inh: 4.2

How did Cc1cc(/C=C2\SC(=S)NC2=O)c(C)n1-c1ccc(O)cc1 do in these assays?
PLCb3 inh: -29.6; PLCg1 inh: -14.3; UCH37 DUB inh: 3.9

How did CCC(=NNC(=O)c1cc(C)nc2ccccc12)c1ccc(C)s1 do in these assays?
UCH37 DUB inh: -2.2

What do the screens show for `Cc1cccc(C(=O)Nc2ccc(N3CCN(c4ccc(C(F)(F)F)cn4)CC3)nc2)c1`?
PLCb3 inh: -3.1; Rpn11 block: 46.4*; PLCg1 inh: 2.6; UCH37 DUB inh: -3.2; Rpn11 confirm: -8.9; MMP-2 counter: -39.0; Thrombin inh: 3.8

Results for ON=C1CCSc2ccccc21 ?
UCH37 DUB inh: 4.3

What do the screens show for `COc1ccc(C=Nn2c(C)nc3c([nH]c4ccccc43)c2=O)cc1CN1CCCC(C)(C)C1`?
UCH37 DUB inh: 0.5

Results for CC(=NOCC(=O)OCC(=O)N(Cc1ccccc1)C(C)(C)C)c1ccc2c(c1)OCO2 ?
UCH37 DUB inh: 2.7
